p97 inhibitor: inhibitors of human p97 ATPase, primary screen, biochemical. Transitional endoplasmic reticulum ATPase (Homo sapiens), P55072. recombinant p97 ATPase, Kinase-Glo ATP luminescence, 3 h. inhibition, % at 8 µM. 0.42% of 220,000 active; in the data active = inhibition above about 15%;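 also: 0% = DMSO vehicle and 100% = wells lacking enzyme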
Diaph inh CS: diaphorase inhibitors and chemical oxidizers, primary screen, counter-screen for diaphorase-coupled primary assays, biochemical, uHTS, resorufin fluorescence. diaphorase resazurin-to-resorufin fluorescence, NADH, 16 min; bacterial (C. kluyveri) enzyme, not human. AID 1217, 2008. inhibition, % at 20 µM. 0.69% of 190,000 active;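 active = primary screen inhibition at 20 µM above a set limit, cut at about 50% in these data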;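 also: plate controls were DMSO with full reaction for no effect and wells lacking NADH for full effect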
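Assay system: diaphorase enzyme from Clostridium kluyveri. Quantity: enzyme working solution with 0.14 U/mL diaphorase. Schedule: reaction incubation of 16 min at room temperature. Technique: resorufin fluorescence, excitation 544 nm, emission 590 nm. Controls: No-NADH positive control and DMSO neutral control.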
UBC9 SUMO inh: inhibitors of in vitro SUMOylation cascade, primary screen, biochemical, HTRF, uHTS; SUMO-conjugating enzyme UBC9 (Homo sapiens), P63279; HTRF SUMOylation assay, SAE1/SAE2 + UBC9; inhibition, % at 35 µM; 0.36% of 290,000 active; AID 2006, 2009; in the data active = inhibition above about 50%, passing the limit was not always enough
HKDC1 inhibitor: HKDC1 hexokinase inhibitors, primary screen, biochemical, fluorescence, uHTS; Q2TB90; recombinant HKDC1, G6PDH/diaphorase resazurin coupled fluorescence; inhibition, % at 20 µM; 0.16% of 340,000 active; AID 493160, 2011;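 active = inhibition above about 35% when tested at 20 µM, limit read from the data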;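 also: plate controls were DMSO wells with enzyme for no effect and DMSO wells lacking enzyme for full effect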
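Test system: HK5 enzyme. Quantity: 5 µg/mL HK5 final. Reagent: glucose and ATP substrates. Schedule: 90 min reaction incubation at room temperature, dark. Technique: resazurin-to-resorufin fluorescence via G6PDH and diaphorase coupling, 525/613 nm. Control set: DMSO wells with and without enzyme mix.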
G6PDH CS: L. mesenteroides G6PDH inhibitors, counter-screen for G6PDH-coupled screening assays, biochemical, Leuconostoc mesenteroides enzyme. 0.12% of 200,000 active. Purified L. mesenteroides G6PDH, diaphorase/resazurin coupled fluorescence, 45 min. inhibition, % at 5 µM. glucose-6-phosphate dehydrogenase [Leuconostoc mesenteroides]; in the data active = inhibition above about 50%
* hit, by the source's call; / = no result given. The list is not random: actives were taken first. Their share in the collection is about 0.95%.

SMILES	p97 inhibitor	Diaph inh CS	UBC9 SUMO inh	HKDC1 inhibitor	G6PDH CS
Fc1cccc(Cl)c1C1Nc2cccc3cccc(c23)N1	/	/	56	14	/
CC(=O)C1=C(O)C(=O)N(c2ccc(C)cc2)C1c1ccc([N+](=O)[O-])cc1 (centres undefined)	4	-16	12	-4	-4
C#CCOc1ccc(C2C(C#N)=C(N)Oc3cc(O)ccc32)cc1 (centres undefined)	/	/	2	12	/
O=C(c1ccc(S(=O)(=O)c2ccccc2)cc1)N1CCc2ccccc2C1	4	51*	4	-11	6
O=C(c1cc(=O)[nH]c2ccccc12)N(Cc1nnc(-c2ccccc2Cl)o1)C1CC1	/	/	/	3	/
Cc1cccc(NC(=O)CC2Nc3cccc4cccc(c34)NC2=O)c1 (centres undefined)	6	68*	89	8	30
COc1ccc(N2C(=O)C(CC(=O)Nc3ccccc3)N(Cc3ccccn3)C2=S)cc1 (centres undefined)	-3	21	-43	-2	7
Nc1ccc2c(c1)C/C(=C/c1ccco1)C2=O	15*	26	85*	6	9
Cc1ccc2c(Cl)c(C(=O)N/N=C/c3cccn3C)sc2c1	0	-1	11	3	-25
Cc1cccn2c(=O)c3cc(C(=O)NC4CCCCCC4)sc3nc12	/	/	55*	1	/
CCC(Sc1nc(C)cc(=O)[nH]1)C(=O)Nc1ccc(Cl)cn1 (centres undefined)	15*	16	0	0	0
Cc1onc(-c2ccccc2Cl)c1C(=O)Nc1ccccc1N1CCOCC1	-4	31	14	3	9
Cc1ccc(/C=C2\SC(=S)N(/N=C/c3cc([N+](=O)[O-])ccc3O)C2=O)o1	21*	63*	/	-12	12
CN(CCO)c1nc(N)c2c(N)nc3c(c2c1C#N)CC(=O)N3C1CCCC1	7	42	101*	/	37
Cc1cccc2nc(-c3ccco3)c(Nc3ccc4c(c3)OCO4)n12	-1	72*	67	3	9
CCN(CC)S(=O)(=O)c1ccc(N/N=C/c2ccc(O)cc2)nc1	3	3	8	2	4
CC(C)C(c1nnnn1Cc1ccc(F)cc1)N1CCN(c2ccc(O)cc2)CC1 (centres undefined)	6	62*	4	-6	18
O=C(NN1C(=O)CSC1=S)C(=O)NN1C(=O)CSC1=S	6	20	96*	-37	0
COc1ccc(S(=O)(=O)N2CCCCC2)cc1NC(=O)CN(Cc1ccco1)Cc1ccco1	/	/	/	3	/
COc1ccc(-c2ncncc2-c2csc(C)n2)c(O)c1OC	7	1	9	-6	0
COCCCN1C(=O)C(O)=C(C(=O)c2ccco2)C1c1ccccc1 (centres undefined)	3	12	19	-5	2
Cc1cccc(C)c1OCC(=O)N=Nc1c(O)[nH]c2ccc(Br)cc12	-5	8	59*	-4	6
Cc1ccccc1CC(=O)Nc1ccc(C(=O)N2CCCC2)cc1	/	/	-5	4	/
CCCCN(Cc1ccco1)C(=O)c1cc2c(=O)[nH]c3ccc(C)cc3c2s1	0	57*	21	2	2
COc1cc(CNc2ccc(N3CCCC3)cc2)cc(Cl)c1OC	4	55*	-9	16	41
SMILES	p97 inhibitor	Diaph inh CS	UBC9 SUMO inh	HKDC1 inhibitor	G6PDH CS
Cc1ccc(S(=O)(=O)N(C)C)cc1NC(=S)Nc1cccc2ccccc12	/	/	92*	16	/
Cc1ccc(NC(=O)CCNS(=O)(=O)c2ccc3c(c2)CCC(=O)N3)cc1	/	/	6	-4	/
COc1ccc(OC)c(N=c2ssnc2Cl)c1	11	32	-3	3	9
COc1ccc(N2C(=O)N3[C@@H]4c5ccccc5OC[C@@H]4[C@@H](c4ccccc4)[C@@]3(C)C2=O)cc1	/	/	/	0	/
O=C(C1COc2ccccc2O1)N1CCN(c2nc3c(F)cc(F)cc3s2)CC1 (centres undefined)	/	/	/	6	/
COc1ccc(C(=O)c2c(C(F)(F)F)oc3c2C(=O)c2ccccc2C3=O)cc1OC	2	18	22	20	59*
S=c1[nH]nc(-c2ccco2)n1/N=C/C=C/c1ccccc1	0	57*	2	2	1
COc1ccc(CNc2ccc3cn[nH]c3c2)c(OC)c1OC	4	57*	14	7	28
C[C@@H]1CN([C@@H](C)CO)C(=O)c2cccc(NC(=O)C3CCCCC3)c2O[C@@H]1CN(C)C(=O)NC1CCCCC1	/	/	/	-3	/
Cc1ccc(NC(=O)Nc2ccno2)cc1	3	/	72*	-18	/
CCC(=O)NC(c1ccc(Cl)cc1Cl)c1ccc2cccnc2c1O (centres undefined)	/	/	50*	-20	/
CCC(NC(=O)C1CCCC1)c1ccccc1 (centres undefined)	/	/	/	-3	/
Cc1oc2c(c(C)cc3oc(=O)c(CC(=O)NCCCO)c(C)c32)c1C	/	/	47	8	/
c1ccc(C2Nc3cccc4cccc(c34)N2)cc1	/	/	24	13	/
COc1ccc(S(=O)(=O)Nc2nc3c(s2)C(=O)CC(C)(C)C3)cc1	/	/	-9	-5	/
CCOC(=O)c1c(C)oc2c1c(C=NCCC(=O)O)c(O)c1ccccc12	0	71*	/	13	52*
Cc1cc(-c2nc3c4c5c(sc4[nH]c(=O)n3n2)CCC5)c(C)o1	14	57*	36	1	-5
COCCNC(=S)Nc1ccc2nsnc2c1	0	53*	98	13	35
Cc1cccc(NS(=O)(=O)c2ccc3c(c2)Cc2cc(S(=O)(=O)Nc4cccc(C)c4C)ccc2-3)c1C	10	4	-9	5	1
O=S(=O)(c1ccc2nc(-c3ccco3)c(-c3ccco3)nc2c1)N1CCOCC1	10	67*	84*	20	38
Fc1ccc(NC(=S)Nc2cccc3cnccc23)cc1	6	44	98	17	51*
COc1ccc(NC(=O)Cn2cccc2)c(OC)c1	7	74*	14	-10	3
CCOC(=O)c1c(C)oc2c1c(CN1CCN(CCO)CC1)c(O)c1ccccc12	5	61*	16	29	48
CCC(CC)c1nn2c(N)c(/C=C3\C=Nc4ccccc43)c(=O)nc2s1	1	/	20	1	/
